How the values were obtained:
[1] = Selectivity index, ratio of IC50 for cytotoxic activity against mouse J774 cells to IC50 for antileishmanial activity against Leishmania donovani; type: toxicity, cell-based; conditions: read-out: Ratio IC50
[2] = Selectivity index, ratio of IC50 for cytotoxic activity against mouse J774 cells to IC50 for antileishmanial activity against Leishmania amazonensis amastigotes; type: toxicity, cell-based; conditions: read-out: Ratio IC50
[3] = Drug level in BALB/c mouse liver at 40 mg/kg, po administered as single dose after 1 hr; type: ADME, organism-based; conditions: read-out: Drug uptake
Procedure, shortened: (§1)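 Mice received a single oral dose of 100 μmol/kg (40 mg/kg). Compound levels in plasma, liver, spleen and kidney were measured at 1, 2 and 24 h post-dose and reported as concentrations. Values are means ± standard errors of triplicate determinations.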

[4] = Drug level in BALB/c mouse spleen at 40 mg/kg, po administered as single dose after 1 hr; type: ADME, organism-based; conditions: read-out: Drug uptake; procedure, shortened: as §1
[5] = Drug level in BALB/c mouse plasma at 40 mg/kg, po administered as single dose after 1 hr; type: ADME, organism-based; procedure, shortened: as §1
[6] = test system: Leishmania amazonensis; experiment: Antileishmanial activity against beta-lactamase expressing Leishmania amazonensis amastigotes overnight infected in CD1 mouse macrophages incubated for 72 hrs by nitrocefin dye based assay in presence of posaconazole; type: functional, organism-based
[7] = test system: Mus musculus; experiment: Toxicity in BALB/c mouse assessed as drug tolerance at 30 mg/kg/day, ip for 5 days; type: organism-based; conditions: in vivo, 120 h
Procedure, shortened: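 Compound was dissolved in water and injected i.p. into healthy, uninfected BALB/c mice at 30 mg/kg/day once daily for 5 consecutive days to assess in vivo tolerability.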

[8] = Drug level in BALB/c mouse plasma at 40 mg/kg, po administered as single dose after 24 hrs; type: ADME, organism-based; procedure, shortened: as §1
[9] = Drug level in BALB/c mouse spleen at 40 mg/kg, po administered as single dose after 24 hrs; type: ADME, organism-based; conditions: read-out: Drug uptake; procedure, shortened: as §1
[10] = Drug level in BALB/c mouse liver at 40 mg/kg, po administered as single dose after 24 hrs; type: ADME, organism-based; conditions: read-out: Drug uptake; procedure, shortened: as §1
[11] = test system: Leishmania amazonensis; experiment: Antileishmanial activity against Leishmania amazonensis infected in mouse peritoneal macrophages after 72 hrs using 2 hrs parasite exposed mouse peritoneal macrophages

Row | SMILES | selectivity ratio [1] | selectivity ratio [2] | Activity [7] | other results
1 | COc1ccc(-n2cc(-c3ccc(NC(=N)c4ccccn4)cc3OC(C)C)nn2)cc1 | 10 | 5.5 | – | –
2 | CC(C)Oc1cc(NC(=N)c2ccccn2)ccc1-c1cnc(-c2ccccc2)o1 | 24 | 41 | – | –
3 | CC(C)Oc1cc(NC(=N)c2ccccn2)ccc1-c1ccc(-c2ccccc2)o1.CS(=O)(=O)O | ≥ 25 | ≥ 25 | Non-toxic | concentration at 1 h [3]: 12600 nM; concentration at 1 h [4]: 4700 nM; concentration at 1 h [5]: 1900 nM; IC50 [6]: 55 nM; concentration at 24 h [8]: 140 nM; concentration at 24 h [9]: 600 nM; concentration at 24 h [10]: 600 nM
4 | CS(=O)(=O)O.N=C(Nc1ccc(-c2ccc(-c3ccccc3)o2)c(OC2CCCC2)c1)c1ccccn1 | ≥ 25 | ≥ 25 | Non-toxic | –
5 | CC[C@@H]([C@H](C)O)n1ncn(-c2ccc(N3CCN(c4ccc(OC[C@@H]5CO[C@@](Cn6cncn6)(c6ccc(F)cc6F)C5)cc4)CC3)cc2)c1=O [POSACONAZOLE] | – | – | – | IC50 [11]: 1600 nM
6 | CC(C)Oc1cc(NC(=N)c2ncccn2)ccc1-c1ccc(-c2ccccc2)o1 | 27 | 18 | – | –
7 | CC(C)Oc1cc(NC(=N)c2ccccn2)ccc1-c1ccc(-c2ccccc2)s1 | 3.1 | 3 | – | –
8 | CC(C)Oc1cc(NC(=N)c2ccccn2)ccc1-c1ccc(-c2ccco2)o1.Cl | ≥ 25 | ≥ 25 | Non-toxic | –

Source: ChEMBL document CHEMBL3792273, “Synthesis and pharmacological evaluation of mono-arylimidamides as antileishmanial agents” (Bioorg Med Chem Lett, 2016)
